Legend:
[1] = test system: MDA-MB-231 cells; assay: Ki-67 immunofluorescence staining for proliferation; format: cell-based, human; settings: MDA-MB-231, 1 μM, 72 hours
[2] = test system: TU-BcX-4IC explants; assay: Western blot of treated PDX tumor explants; format: cell-based, human; settings: 24 hours
[3] = test system: TU-BcX-4IC cells; assay: qRT-PCR of epithelial and mesenchymal genes; format: cell-based, human; settings: 1 μM, 72 hours
Procedure, shortened: (§1)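 Cells were treated 72 h with test compound (1 μM) or DMSO. Total RNA was column-isolated and checked for quantity and quality by absorbance (260, 280 nm). Then 2 μg total RNA was reverse-transcribed and gene expression measured by qRT-PCR.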

[4] = test system: BT-549 cells; assay: Crystal violet staining, cells remaining / viability dose-response; format: cell-based, human
Procedure, shortened: (§2)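 Cells were plated at 5,000/well in 5% charcoal-stripped DMEM for 48 h, then exposed to test compound or DMSO vehicle for 72 h at 37 °C, 5% CO2. They were fixed with glutaraldehyde for 20 min and stained for 20 min with 0.1% crystal violet in 90% methanol. After overnight drying, cells were lysed in 33% acetic acid and read at 620 nm. Signal was normalized to DMSO and plotted as dose-response.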

[5] = test system: TU-BcX-4IC cells; assay: Crystal violet staining, cells remaining / viability dose-response; format: cell-based, human; settings: 1 μM, 72 hours
[6] = test system: TU-BcX-4IC cells; assay: Transwell migration assay; format: cell-based, human; settings: pretreated 1 μM 72 hours, 24 hours migration
Procedure, shortened: (§3)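 Cells were pretreated 72 h with test compound (1 μM) or DMSO, and viable cells were then seeded into transwell chambers for 24 h. Non-migrated cells were removed. Migrated cells were fixed, crystal violet-stained, imaged by brightfield and counted. Counts were normalized to DMSO per cell line; triplicate experiments.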

[7] = biological target: MST2 (Homo sapiens, UniProt Q13188); assay: Kinase inhibition assay; format: biochemical; settings: 1 μM
Sequence of MST2 (Q13188 whole entry): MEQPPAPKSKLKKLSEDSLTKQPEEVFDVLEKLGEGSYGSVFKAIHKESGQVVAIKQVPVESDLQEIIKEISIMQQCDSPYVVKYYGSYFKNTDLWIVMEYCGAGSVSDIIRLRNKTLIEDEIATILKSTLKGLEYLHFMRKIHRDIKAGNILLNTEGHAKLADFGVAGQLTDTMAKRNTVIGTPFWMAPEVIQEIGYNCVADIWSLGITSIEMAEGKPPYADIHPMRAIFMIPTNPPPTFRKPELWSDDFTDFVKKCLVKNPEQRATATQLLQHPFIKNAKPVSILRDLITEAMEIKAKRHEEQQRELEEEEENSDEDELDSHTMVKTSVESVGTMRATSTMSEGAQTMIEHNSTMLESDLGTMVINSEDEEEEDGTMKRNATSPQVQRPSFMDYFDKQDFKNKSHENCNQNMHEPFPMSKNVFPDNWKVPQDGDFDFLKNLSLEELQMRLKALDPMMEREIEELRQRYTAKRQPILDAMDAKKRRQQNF

[8] = test system: MDA-MB-231 M2 spheres; assay: Mammosphere formation and area quantification; format: cell-based, human; settings: MDA-MB-231, 7 days treatment
Procedure, shortened: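 MDA-MB-231 cells were seeded at 1,000/well in low-attachment wells in serum-free F12/DMEM plus B-27 and allowed 24 h to form spheres. Spheres were then treated with test compound or DMSO for one week, re-dosed every three days. Imaging was at 40X or 100X. Sphere length and width were measured, area was calculated, and values were compared with DMSO controls.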

[9] = test system: BT-549 cells; assay: qRT-PCR of epithelial and mesenchymal genes; format: cell-based, human; settings: BT-549, 1 μM, 72 hours
Procedure, shortened: as §1

[10] = test system: TU-BcX-49S cells; assay: qRT-PCR of epithelial and mesenchymal genes; format: cell-based, human
[11] = biological target: HIPK4 (Homo sapiens, UniProt Q8NE63); assay: Kinase inhibition assay; format: biochemical; settings: 1 μM
Sequence of HIPK4 (Q8NE63 whole entry): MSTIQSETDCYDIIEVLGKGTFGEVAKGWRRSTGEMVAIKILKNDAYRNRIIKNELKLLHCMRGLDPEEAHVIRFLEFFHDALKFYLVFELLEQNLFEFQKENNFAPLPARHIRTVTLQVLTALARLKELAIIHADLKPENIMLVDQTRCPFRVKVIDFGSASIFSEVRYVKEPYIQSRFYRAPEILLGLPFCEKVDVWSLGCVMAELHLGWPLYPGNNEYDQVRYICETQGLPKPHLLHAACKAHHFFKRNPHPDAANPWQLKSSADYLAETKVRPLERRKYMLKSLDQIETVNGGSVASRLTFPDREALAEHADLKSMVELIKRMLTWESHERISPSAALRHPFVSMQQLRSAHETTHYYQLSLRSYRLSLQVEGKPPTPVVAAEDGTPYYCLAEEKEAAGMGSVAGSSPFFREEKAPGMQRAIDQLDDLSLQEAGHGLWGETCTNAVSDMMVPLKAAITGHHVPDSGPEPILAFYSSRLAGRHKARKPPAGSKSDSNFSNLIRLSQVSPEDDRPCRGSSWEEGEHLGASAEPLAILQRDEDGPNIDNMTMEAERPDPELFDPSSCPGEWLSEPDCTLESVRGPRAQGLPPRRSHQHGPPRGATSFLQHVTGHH

[12] = test system: TU-BcX-4IC M2 spheres; assay: Mammosphere formation and area quantification; format: cell-based, human; settings: 7 days treatment
Procedure, shortened: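 Cells were plated at 1,000/well in low-attachment plates in serum-free F12/DMEM with B-27 and left 24 h to form spheres. Spheres were then exposed to test compound or DMSO for one week, re-dosed every three days. Spheres were imaged at 40X or 100X, and length and width were measured to calculate area, which was compared with DMSO controls.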

[13] = biological target: LOK (Homo sapiens, UniProt O94804); assay: Kinase inhibition assay; format: biochemical; settings: 1 μM
Sequence of LOK (O94804 whole entry): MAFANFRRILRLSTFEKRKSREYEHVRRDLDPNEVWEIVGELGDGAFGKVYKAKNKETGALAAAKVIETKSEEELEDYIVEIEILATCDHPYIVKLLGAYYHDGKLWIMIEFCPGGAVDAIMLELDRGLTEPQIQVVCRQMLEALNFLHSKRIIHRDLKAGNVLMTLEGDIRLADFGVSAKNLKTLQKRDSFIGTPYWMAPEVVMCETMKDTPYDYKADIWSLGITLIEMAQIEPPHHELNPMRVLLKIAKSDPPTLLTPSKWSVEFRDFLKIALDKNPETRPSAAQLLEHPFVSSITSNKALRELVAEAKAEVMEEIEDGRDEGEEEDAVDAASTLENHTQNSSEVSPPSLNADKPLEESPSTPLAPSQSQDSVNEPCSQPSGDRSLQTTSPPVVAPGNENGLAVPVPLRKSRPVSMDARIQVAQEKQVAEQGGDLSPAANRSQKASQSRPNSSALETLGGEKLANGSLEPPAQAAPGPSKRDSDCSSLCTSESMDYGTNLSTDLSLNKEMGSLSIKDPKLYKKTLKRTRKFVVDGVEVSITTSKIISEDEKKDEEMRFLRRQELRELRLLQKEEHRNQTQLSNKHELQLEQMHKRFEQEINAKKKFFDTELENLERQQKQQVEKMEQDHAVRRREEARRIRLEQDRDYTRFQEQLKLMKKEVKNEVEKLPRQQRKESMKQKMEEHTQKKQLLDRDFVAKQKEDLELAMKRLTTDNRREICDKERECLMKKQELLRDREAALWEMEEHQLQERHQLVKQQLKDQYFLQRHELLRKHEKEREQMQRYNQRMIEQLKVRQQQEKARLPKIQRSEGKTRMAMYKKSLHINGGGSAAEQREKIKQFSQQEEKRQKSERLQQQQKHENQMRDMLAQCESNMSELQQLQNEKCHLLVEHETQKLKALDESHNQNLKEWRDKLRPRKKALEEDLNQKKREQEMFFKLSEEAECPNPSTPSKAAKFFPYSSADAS

[14] = test system: MDA-MB-231 cells; assay: qRT-PCR of epithelial and mesenchymal genes; format: cell-based, human; settings: MDA-MB-231, 1 μM, 72 hours
Procedure, shortened: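 MDA-MB-231 cells in 5% charcoal-stripped DMEM were pre-exposed for 72 h to test compound (1 μM) or DMSO. RNA was then isolated and gene expression measured by quantitative real-time PCR.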

[15] = test system: BT549 cells; assay: Transwell migration assay; format: cell-based, human; settings: BT549, pretreated 1 μM 72 hours, 24 hours migration
Procedure, shortened: as §3

[16] = biological target: MINK (Homo sapiens, UniProt Q8N4C8); assay: Kinase inhibition assay; format: biochemical; settings: 1 μM
Sequence of MINK (Q8N4C8 whole entry): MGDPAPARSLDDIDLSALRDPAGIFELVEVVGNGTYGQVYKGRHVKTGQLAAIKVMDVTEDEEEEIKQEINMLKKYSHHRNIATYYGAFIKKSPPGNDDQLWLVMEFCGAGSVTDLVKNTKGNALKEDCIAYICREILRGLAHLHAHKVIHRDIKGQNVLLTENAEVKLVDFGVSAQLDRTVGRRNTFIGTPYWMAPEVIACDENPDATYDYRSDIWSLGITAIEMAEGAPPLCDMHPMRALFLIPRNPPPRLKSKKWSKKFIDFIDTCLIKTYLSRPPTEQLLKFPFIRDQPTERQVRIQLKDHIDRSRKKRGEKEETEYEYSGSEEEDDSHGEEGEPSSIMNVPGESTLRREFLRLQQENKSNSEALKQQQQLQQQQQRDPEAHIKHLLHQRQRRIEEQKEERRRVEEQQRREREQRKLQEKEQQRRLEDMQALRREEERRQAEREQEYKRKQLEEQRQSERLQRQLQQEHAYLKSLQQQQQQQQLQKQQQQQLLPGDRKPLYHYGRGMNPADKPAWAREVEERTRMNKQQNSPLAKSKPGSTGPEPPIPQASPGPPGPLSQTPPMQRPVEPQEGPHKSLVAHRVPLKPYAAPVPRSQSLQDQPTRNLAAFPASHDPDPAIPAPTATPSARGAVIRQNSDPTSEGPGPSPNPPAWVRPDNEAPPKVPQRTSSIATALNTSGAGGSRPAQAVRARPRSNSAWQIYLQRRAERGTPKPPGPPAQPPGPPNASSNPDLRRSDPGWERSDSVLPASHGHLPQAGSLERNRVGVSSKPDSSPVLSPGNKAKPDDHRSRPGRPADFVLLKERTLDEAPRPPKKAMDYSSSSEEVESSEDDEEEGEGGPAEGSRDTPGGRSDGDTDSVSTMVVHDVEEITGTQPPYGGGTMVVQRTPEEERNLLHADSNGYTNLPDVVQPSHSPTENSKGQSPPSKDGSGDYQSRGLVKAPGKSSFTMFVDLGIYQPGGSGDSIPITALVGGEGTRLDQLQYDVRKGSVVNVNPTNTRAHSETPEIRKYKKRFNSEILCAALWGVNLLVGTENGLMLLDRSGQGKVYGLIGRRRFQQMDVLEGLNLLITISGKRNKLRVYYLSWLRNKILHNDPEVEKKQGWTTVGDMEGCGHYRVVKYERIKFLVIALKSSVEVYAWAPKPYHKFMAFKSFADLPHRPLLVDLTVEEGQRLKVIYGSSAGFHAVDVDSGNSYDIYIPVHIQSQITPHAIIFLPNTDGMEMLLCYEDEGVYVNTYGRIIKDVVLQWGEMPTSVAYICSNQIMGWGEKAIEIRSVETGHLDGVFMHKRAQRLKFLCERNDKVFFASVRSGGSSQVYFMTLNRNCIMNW

[17] = test system: MDA-MB-231 cells; assay: Crystal violet staining, cells remaining / viability dose-response; format: cell-based, human
Procedure, shortened: as §2

[18] = biological target: T1, NEK2 (Homo sapiens, UniProt P51955); assay: Kinase inhibition assay; format: biochemical; settings: 1 μM
T1 sequence (P51955 1-445): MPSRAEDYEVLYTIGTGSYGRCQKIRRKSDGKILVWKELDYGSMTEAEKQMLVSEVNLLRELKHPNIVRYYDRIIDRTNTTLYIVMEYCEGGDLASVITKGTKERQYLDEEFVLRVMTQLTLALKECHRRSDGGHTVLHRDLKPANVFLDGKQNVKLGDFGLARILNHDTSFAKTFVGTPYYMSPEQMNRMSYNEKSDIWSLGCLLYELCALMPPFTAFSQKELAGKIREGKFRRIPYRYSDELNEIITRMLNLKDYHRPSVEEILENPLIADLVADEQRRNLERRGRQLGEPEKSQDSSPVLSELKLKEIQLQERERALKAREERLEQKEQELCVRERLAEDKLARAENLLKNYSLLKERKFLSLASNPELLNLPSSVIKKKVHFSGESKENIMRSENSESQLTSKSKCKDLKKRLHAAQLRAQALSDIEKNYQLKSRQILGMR

For CC[C@@H]1C(=O)N(C)c2cnc(Nc3ccc(C(=O)NC4CCN(C)CC4)cc3OC)nc2N1C1CCCC1 [BI2536], the “Ki-67 positive cells (cell proliferation)” value [1] was “significantly reduced the number of Ki-67 positive cells”.
In the case of CC[C@@H]1C(=O)N(C)c2cnc(Nc3ccc(C(=O)N[C@H]4CC[C@H](N5CCN(CC6CC6)CC5)CC4)cc3OC)nc2N1C(C)C [BI6727], the MMP9 protein expression [2] is reported as “suppressed the mesenchymal markers ZEB1 and MMP9 expression” and the ZEB1 protein expression [2] is reported as “suppressed the mesenchymal markers ZEB1 and MMP9 expression”.
COc1cc2ncn(-c3cc(OCc4sccc4Cl)c(C(N)=O)s3)c2cc1OC [GSK448459A] was tested, and the “MMP9 mRNA expression” value [3] was “Neither GSK346294A nor GSK448459A affected MMP9 expression”, the “ZEB1 mRNA expression” value [3] was “suppressed ZEB1 expression in TU-BcX-4IC cells albeit not significantly” and the “cFOS mRNA expression” value [3] was “suppressive effects in all three TNBC cell lines, although not significantly”. For the same molecule, the MMP9 protein expression [2] was “did not suppress MMP9 and ZEB1 protein expressions”, the ZEB1 protein expression [2] was “did not suppress MMP9 and ZEB1 protein expressions” and the “Number of cells remaining compared to DMSO controls” value ([4]; BT-549, 1 μM, 72 hours) was “increased number of cells remaining”. For the same molecule, the IC50 ([4]; Homo sapiens, BT-549, 72 h, read-out: IC-50, number of cells remaining) was 7.5 µM, the “Number of cells remaining compared to DMSO controls” value [5] was “increased number of cells remaining” and the Transwell cell migration [6] was “most suppressive effects on cell migration”. For the same molecule, the “Binding activity against MST2” value [7] was “significant binding activity”, the Sphere area [8] was “significantly increased sphere area” and the “CDH1 mRNA expression” value [9] was “significantly reduced CDH1 mRNA expression”. The “MMP9 mRNA expression” value [9] was “Neither GSK346294A nor GSK448459A affected MMP9 expression”, the “SNAI1 mRNA expression” value [9] was “increased SNAI1 expression in BT-549 cells significantly” and the “cFOS mRNA expression” value [9] was “suppressive effects in all three TNBC cell lines, although not significantly”. For the same molecule, the “cFOS mRNA expression” value [10] was “Neither GSK346294A nor GSK448459A suppressed cFOS mRNA expression”, the “Binding activity against HIPK4” value [11] was “significant binding activity” and the “Mammosphere formation (sphere area)” value [12] was “significantly suppressed mammosphere formation”. The “Ki-67 positive cells (cell proliferation)” value [1] was “decreased Ki-67 positive cells”, the “Binding activity to LOK” value [13] was 99.1% and the “MMP9 mRNA expression” value [14] was “significantly downregulated MMP9 expression”. The “SNAI1 mRNA expression” value [14] was “significantly decreased SNAI1 expression”, the “ZEB1 mRNA expression” value [14] was “significantly increased ZEB1 expression” and the “cFOS mRNA expression” value [14] was “suppressive effects in all three TNBC cell lines, although not significantly”. The Transwell cell migration [15] was “most suppressive effects on cell migration”, the “Binding activity against MINK” value [16] was “significant binding activity” and the IC50 ([17]; Homo sapiens, MDA-MB-231, 72 h, read-out: IC-50, number of cells remaining) was 50 µM. The “Number of cells remaining compared to DMSO controls” value ([17]; MDA-MB-231, 1 μM, 72 hours) was “increased number of cells remaining”, the “Binding activity against NEK2” value [18] was “significant binding activity” and the “Binding activity to NEK2” value [18] was 97.1%.

— publication PMC8092417 (Anti-cancer drugs, 2020)
